For series [1], the target named is T1, Phenylethanolamine N-methyltransferase (Bos taurus, UniProt P10938).
T1 sequence (P10938 whole entry): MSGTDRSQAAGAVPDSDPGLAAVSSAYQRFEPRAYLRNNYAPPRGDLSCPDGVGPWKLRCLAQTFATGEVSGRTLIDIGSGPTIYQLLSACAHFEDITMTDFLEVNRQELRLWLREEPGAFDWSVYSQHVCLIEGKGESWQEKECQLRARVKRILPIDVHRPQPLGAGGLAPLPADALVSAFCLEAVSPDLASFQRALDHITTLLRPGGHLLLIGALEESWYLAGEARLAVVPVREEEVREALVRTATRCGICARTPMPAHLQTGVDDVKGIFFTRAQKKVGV
As to the kind of experiment: (§1) In vitro binding affinity of compound towards bovine adrenal phenylethanolamine N-methyl-transferase (PNMT). The method in brief:
(§2)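 Bovine adrenal PNMT, purified through the isoelectric precipitation step, tested in a radiochemical methylation assay with isoamyl alcohol/toluene extraction. For substrates, Km came from at least five concentrations of the variable substrate. For inhibitors, Ki came from at least three inhibitor concentrations, with phenylethanolamine as the variable substrate.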

Series [2] in a line: Ratio expressed as 100x Vmax/Km. The series is classed as ADME. The method in brief: (§3)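 Substrate kinetics used bovine adrenal PNMT, purified through the isoelectric precipitation step, in a radiochemical methylation assay with isoamyl alcohol/toluene extraction. At least five concentrations of the variable substrate gave Km and Vmax. Vmax is in nmol product per mg protein per min, and the ratio is 100 × Vmax/Km.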

A short description of series [3]: Vmax of compound was determined. The series is classed as ADME. Put shortly:
as §3

Substrate in series [4]: N[C@H]1CCc2ccccc2[C@H]1O
The description is as §1. Put shortly: as §2

Substrate in series [5]: C[C@H](N)[C@H](O)c1ccccc1
The description is as §1. The method in brief:
as §2

Experimental findings from ChEMBL document CHEMBL1123984, “Stereochemical aspects of phenylethanolamine analogues as substrates of phenylethanolamine N-methyltransferase” (J Med Chem, 1988) are described below.

As for `C[C@@H](N)[C@@H](O)c1ccccc1` [(1S,2R)-PHENYLPROPANOLAMINE], in series [1], the Ki was determined as 2980 µM. Same read-out and setting: the figure for `C[C@@H](N)[C@H](O)c1ccccc1` is 2440 µM; for `N[C@H]1CCc2ccccc2C1` it is 4.1 µM. Regarding `NC[C@H](O)c1ccccc1`, the Ratio in series [2] is on record as 1.7. The Vmax in series [3] was 4.85 nM/mg/min. Turning to `C[C@H](N)[C@@H](O)c1ccccc1` [CATHINE], the Ki in series [1] is 3700 µM.

With `N[C@@H]1CCc2ccccc2[C@@H]1O` (racemic), in series [3], the Vmax worked out at 0.15 nM/mg/min. In series [1], `N[C@@H]1CCc2ccccc2C1` returned a Ki of 10 µM.

For the molecule `N[C@H]1CCc2ccccc2[C@H]1O`, the Ratio in series [2] was found to be 3.6. Moreover, the Vmax in series [3] was 0.16 nM/mg/min. The corresponding values for `N[C@@H]1CCc2ccccc2C1O` (single isomer, unassigned) are 0.062 and 0.12 nM/mg/min. In series [1], `N[C@H]1CCc2ccccc2[C@@H]1O` showed a Ki of 4.6 µM.

In turn, `N[C@@H]1CCc2ccccc2[C@@H]1O` returned a Ki in series [1] of 293 µM. As for `C[C@H](N)[C@H](O)c1ccccc1` [(1R,2S)-PHENYLPROPANOLAMINE], in series [2], the Ratio was 0.017. Besides, the maximum rate (Vmax) in series [3] was determined as 0.22 nM/mg/min.

For `NC[C@@H](O)c1ccccc1`, the Ratio in series [2] was 0.96. The Vmax in series [3] was 0.92 nM/mg/min.

B1: Phenylethanolamine N-methyltransferase (Bos taurus), P10938 (protein)
chain: T1 sequence (P10938 whole entry)
With B1, the Michaelis-Menten constant (Km) in series [4] worked out at 4.5 µM; in series [5], 1310 µM.
